This is an account of results in ChEMBL document CHEMBL4819012, “Discovery of novel 2-aryl-3-sulfonamido-pyridines (HoAns) as microtubule polymerization inhibitors with potent antitumor activities” (Eur J Med Chem, 2021).

Active and inactive are the calls of the source. No cut-off for these calls is given here.

The test system of data set [1] is NCI-H460. The experiment in a line: Antiproliferative activity against human NCI-H460 cells assessed as cell viability measured after 72 hrs by MTS method. The data set is classed as functional, cell-based. The following applies: NCI-H460, 72 h. Summed up: (§1)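 Log-phase cells plated at 5×10^3–6×10^3 per well for 24 h, then given graded compound concentrations in fresh medium for 72 h, five replicate wells. Medium replaced with medium containing 10% MTS, 30 min or more at 37 °C in dark; OD 490 nm read. IC50 by nonlinear regression; mean ± SD of at least three experiments.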
On the technique in general: Tetrazolium assays rely on reduction of a dye to a coloured formazan, in cell work by metabolically active cells.

Data set [2] relates to A549. Put plainly: Antiproliferative activity against human A549 cells assessed as cell viability measured after 72 hrs by MTS method. The following applies: A549, 72 h. Type of data set: functional, cell-based. In short, it runs like this:
as §1

Data set [3] deals with SW-620. Put plainly: Induction of cell cycle arrest in human SW-620 cells assessed as accumulation of cells in G2 phase at 0.5 uM measured after 24 hrs by PI staining based flow cytometry method (reference value: 13.83%). Type of data set: functional. On the technique in general: A flow cytometer gives signals particle by particle.
Data set [4] in a line: Toxicity against Athymic nude mouse xenografted with SW-620 cells assessed as toxicity in kidney at 25 mg/kg per two days, po measured after 20 days by H and E staining method. Type of data set: organism-based. The following applies: in vivo, 480 h, time 20 day. In short, it runs like this: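 At the end of the 20-day oral SW620 xenograft study (25 mg/kg every 2 days, n = 6), heart, liver, spleen, lung and kidney were fixed in 4% paraformaldehyde and embedded in paraffin. 4 μm sections stained with Mayer hematoxylin 5 min and eosin-phloxine 2 min, then examined by light microscopy.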

For data set [5], the system named is SW-620. Put plainly: Induction of cell cycle arrest in human SW-620 cells assessed as accumulation of cells in S phase at 0.5 uM measured after 24 hrs by PI staining based flow cytometry method (reference value: 46.12%). Type of data set: functional.
Data set [6] relates to SW-620. The experiment in a line: Induction of apoptosis in human SW-620 cells assessed as early apoptotic cells at 0.5 uM measured after 24 hrs by PI/Annexin V staining based flow cytometry assay (reference value: 2.41%). Type of data set: functional.
The subject of data set [7] is RKO. The experiment in a line: Induction of cell cycle arrest in human RKO cells assessed as reduction in Cyclin B1 expression at 0.5 to 1 uM measured after 24 hrs by western blot assay. The data set is classed as functional, cell-based. The following applies: dose 0.5-1 µM. Summed up: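 RKO or SW620 cells (4×10^5–5×10^5 per well) exposed to 0.5 or 1 μM or DMSO for 24 h. Lysed in SDS loading buffer, boiled, run on 8–15% SDS-PAGE and moved to PVDF. Blocked in 5% milk, probed overnight at 4 °C with anti-Cdc2 or anti-cyclin B1 (1:1000), β-actin as reference. HRP secondary and ECL detection. Done at least three times.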
On the technique in general: A western blot detects proteins with antibodies after separation by electrophoresis.

Data set [8] concerns SW-620. The experiment in a line: Induction of cell cycle arrest in human SW-620 cells assessed as accumulation of cells in G1 phase at 0.5 uM measured after 24 hrs by PI staining based flow cytometry method (reference value: 40.06%). The data set is classed as functional.
Data set [9] deals with HUVEC. Put plainly: Anti-vascular activity against human HUVEC cells assessed as inhibition of cell migration at 0.5 to 1 uM measured after 24 hrs by cell migration assay. The data set is classed as functional, cell-based. The settings on record: dose 0.5-1 µM.
Data set [10] relates to PANC-1. The experiment in a line: Induction of cell cycle arrest in human PANC-1 cells assessed as accumulation of cells in G2 phase at 0.5 uM measured after 24 hrs by PI staining based flow cytometry method (reference value: 3.63%). The data set is classed as functional.

Regarding `COc1ccc(S(=O)(=O)Nc2cccnc2Nc2ccc(O)cc2)cc1` [ABT-751], the figures for the IC50 in [1] and in [2] were 2040 nM and 1380 nM, respectively.

For the molecule `COc1ccc(S(=O)(=O)Nc2cccnc2-c2ccc(C#N)c(F)c2)cc1`, the Activity in [3] was 14.44%; in [4], “Non-Toxic”; in data set [5], 42.53%; in data set [6], 6.66%; in [8], 38.03%; in [9] it was “Dose-Dependent Effect”. Besides, the Activity in [10] was determined as 15.67%. Moreover, the result in data set [7] was Active.

Broadly, the IC50 is the concentration that inhibits the measured activity by half.
